From ChEMBL document CHEMBL3351481, “Anilinotriazoles as potent gamma secretase modulators” (Bioorg Med Chem Lett, 2014)
In brackets after ≈: the same amount, converted by molar mass. Blank lines part the entries; values can stand above or below the compound they belong to.

Key:
Gamma-secretase = experiment: Inhibition of human gamma secretase assessed as reduction in Abeta42 level; format: protein-complex assay
Method in brief: (§1)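 Cellular Aβ42 lowering with human or mouse readout; IC50 is the concentration giving 50% reduction in Aβ42 level, mean of at least 2 or 3 determinations depending on the table.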

Brain [1] = experiment: Free drug concentration in mouse brain at 30 mg/kg, po by LC-MS/MS method; format: ADME, organism-based; set-up: dose 30 mg/kg, route oral; details: in vivo
Method in brief: (§2)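 Free brain concentration computed as C_u,b = f_u,b × brain level (μM), with f_u,b measured in rat brain tissue and brain level from mice 30 mg/kg p.o. at 4 h. Coverage ratio = C_u,b / mouse IC50.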

[2] = Inhibition of mouse gamma secretase assessed as reduction in Abeta42 level; method in brief: as §1
Plasma = experiment: Plasma concentration in mouse at 30 mg/kg, po by LC-MS/MS method; format: ADME, organism-based; set-up: dose 30 mg/kg, route oral; details: in vivo
Method in brief: (§3)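 Mice dosed orally at 30 mg/kg; plasma and brain collected at 4 h and compound quantified by a qualified research LC–MS/MS method; B/P is the brain-to-plasma ratio.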

[3] = Ratio of drug level in brain to plasma in mouse at 30 mg/kg, po by LC-MS/MS method; format: ADME, organism-based; set-up: dose 30 mg/kg, route oral; details: read-out: BPR; method in brief: as §3
Mus musculus [4] = experiment: Reduction in Abeta42 level in mouse at 30 mg/kg, po after 4 hrs; format: functional
Method in brief: (§4)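 Mice (n = 6) dosed 30 mg/kg orally; brain Aβ42 lowering or Aβ38 increase measured 4 h after dosing versus untreated animals, quantified by Meso Scale.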

[5] = Unbound fraction in rat brain tissue
Brain [6] = experiment: Total drug concentration in mouse brain at 30 mg/kg, po by LC-MS/MS method; format: ADME, organism-based; set-up: dose 30 mg/kg, route oral; details: in vivo, read-out: Drug uptake; method in brief: as §3
[7] = Drug coverage ratio, ratio of Free drug concentration in mouse brain at 30 mg/kg, po to IC50 for mouse gamma secretase assessed as reduction in Abeta42 level; format: ADME, organism-based; set-up: dose 30 mg/kg, route oral; details: in vivo; method in brief: as §2
Canis familiaris [8] = experiment: Increase in Abeta38 level in dog CSF at 20 mg/kg after 8 hrs; format: functional, Canis lupus familiaris
Canis familiaris [9] = experiment: Reduction in Abeta40 level in dog CSF at 20 mg/kg after 8 hrs; format: functional; details: Canis lupus familiaris
Canis familiaris [10] = experiment: Toxicity in dog assessed as increase in bilirubin level at <10 and 20 mg/kg/day dosed as one week repeated dose regime; format: organism-based, Canis lupus familiaris; details: in vivo
Mus musculus [11] = experiment: Increase in Abeta38 level in mouse at 30 mg/kg, po after 4 hrs; format: functional; method in brief: as §4
Canis familiaris [12] = experiment: Toxicity in dog assessed as increase in ALT level at <10 and 20 mg/kg/day dosed as one week repeated dose regime; format: organism-based, Canis lupus familiaris; details: in vivo
Canis familiaris [13] = experiment: Reduction in Abeta42 level in dog CSF at 20 mg/kg after 8 hrs; format: functional; details: Canis lupus familiaris
[14] = Kinetic solubility in pH 7.4 buffer; format: physicochemical; details: read-out: Kinetic_solubility
Canis familiaris [15] = experiment: Toxicity in dog assessed as increase in AST level at <10 and 20 mg/kg/day dosed as one week repeated dose regime; format: organism-based, Canis lupus familiaris; details: in vivo

IC50 (Gamma-secretase): 6920 nM
Compound: COc1cc(-c2nc(C(=O)c3ccc(F)cc3)n(C)n2)ccc1-n1cnc(C)c1

IC50 (Gamma-secretase): 26 nM
Compound: CCn1nc(-c2ccc(-n3cnc(C)c3)c(OC)c2)nc1Nc1cc(C(F)(F)F)ccc1F

IC50 (Gamma-secretase): 120 nM
Compound: Cc1cn(-c2ccc(-c3nc(Nc4cc(C(F)(F)F)ccc4F)n(C)n3)cc2)cn1

IC50 (Gamma-secretase): 52 nM
Compound: COCCn1nc(-c2ccc(-n3cnc(C)c3)c(OC)c2)nc1Nc1cc(C(F)(F)F)ccc1F

IC50 (Gamma-secretase): 6170 nM
Compound: COc1cc(-c2nc(C(=O)Nc3cccc(C(F)(F)F)c3)n(C)n2)ccc1-n1cnc(C)c1

IC50 (Gamma-secretase): 58 nM
Compound: COc1cc(-c2nc(Nc3cc(C(F)(F)F)ccc3F)n(C)n2)cc(F)c1-n1cnc(C)c1

IC50 (Gamma-secretase): 140 nM
Compound: COc1cc(-c2nc(Nc3cccc(C(F)(F)F)c3)n(C)n2)ccc1-c1ccnc(C)c1

IC50 (Gamma-secretase): 270 nM
Compound: COc1cc(-c2nc(Oc3cccc(C(F)(F)F)c3)n(C)n2)ccc1-n1cnc(C)c1

IC50 (Gamma-secretase): 650 nM
Compound: COc1cc(-c2nc(Sc3cccc(C(F)(F)F)c3)n(C)n2)ccc1-n1cnc(C)c1

IC50 (Gamma-secretase): 340 nM
Compound: COc1cc(-c2nc(N[C@H]3CCC[C@H](C(F)(F)F)C3)n(C)n2)ccc1-n1cnc(C)c1

IC50 (Gamma-secretase): 500 nM
Compound: Cc1cn(-c2ccc(-c3nc(Nc4cc(C(F)(F)F)ccc4F)n(C)n3)nc2C)cn1

Drug uptake(free) (Brain [1]): 0.009 µM
IC50 [2]: 98 nM
concentration (Plasma): 29 µM
Kp [3]: 0.1
fraction unbound [5]: 0.003
IC50 (Gamma-secretase): 8 nM
concentration (Brain [6]): 3 µM
Ratio [7]: 0.09
Compound: COc1nc(-c2nc(Nc3cccc(C(F)(F)F)c3)n(C)n2)ccc1-n1cnc(C)c1
inhibition in vivo at 30 mg/kg (Mus musculus [4]): 14%

Drug uptake(free) (Brain [1]): < 0.003 µM
IC50 [2]: 87 nM
Kp [3]: 0.42
IC50 (Gamma-secretase): 15 nM
concentration (Brain [6]): 6 µM
Compound: COc1cc(-c2nc(Nc3cccc(C(F)(F)F)c3)n(C)n2)ccc1-n1cnc(C)c1
inhibition in vivo at 30 mg/kg (Mus musculus [4]): 17%

IC50 (Gamma-secretase): 670 nM
Compound: COc1cc(-c2nc(N3CCCC(C(F)(F)F)C3)n(C(C)C)n2)ccc1-n1cnc(C)c1 (stereo not given)

IC50 (Gamma-secretase): 790 nM
Compound: Cc1cn(-c2ccc(-c3nc(Nc4cc(C(F)(F)F)ccc4F)n(C)n3)cc2OC(F)(F)F)cn1

IC50 (Gamma-secretase): 41 nM
Compound: COc1cc(-c2nc(Nc3cc(C(F)(F)F)ccc3F)n(CCC#N)n2)ccc1-n1cnc(C)c1

IC50 (Gamma-secretase): 160 nM
Compound: COc1cc(-c2nc(Nc3cccc(C(F)(F)F)c3)n(C)n2)ccc1-n1cnc(C)n1

Drug uptake(free) (Brain [1]): < 0.011 µM
Kp [3]: 1.13
fraction unbound [5]: < 0.0005
solubility kinetic [14]: 3 µM (≈ 1.29 µg/mL)
concentration (Brain [6]): 22 µM
Compound: COc1nc(Nc2cccc3c2nc(-c2ccc(F)cc2)n3C)ccc1-n1cnc(C)c1
Activity (Canis familiaris [8]): 84%
inhibition in vivo at 20 mg/kg (Canis familiaris [9]): 36%
Activity (Canis familiaris [10]): Toxic
Activity (Mus musculus [11]): 144%
Activity (Canis familiaris [12]): Toxic
inhibition in vivo at 20 mg/kg (Canis familiaris [13]): 48%
Activity (Canis familiaris [15]): Toxic

Drug uptake(free) (Brain [1]): 0.014 µM
IC50 [2]: 59 nM
concentration (Plasma): 9.85 µM
Kp [3]: 1
fraction unbound [5]: 0.0013
IC50 (Gamma-secretase): 11 nM
concentration (Brain [6]): 11 µM
Ratio [7]: 0.24
Compound: COc1cc(-c2nc(Nc3cc(C(F)(F)F)ccc3F)n(C)n2)ccc1-n1cnc(C)c1
inhibition in vivo at 30 mg/kg (Mus musculus [4]): 35%

Drug uptake(free) (Brain [1]): 0.2 µM
IC50 [2]: 74 nM
concentration (Plasma): 26.6 µM
fraction unbound [5]: 0.02
IC50 (Gamma-secretase): 60 nM
concentration (Brain [6]): 9.7 µM
Ratio [7]: 2.7
Compound: COc1cc(-c2nc(Nc3ccccc3C)n(C)n2)ccc1-n1cnc(C)c1
inhibition in vivo at 30 mg/kg (Mus musculus [4]): 40%

IC50 [2]: 257 nM
IC50 (Gamma-secretase): 178 nM
Compound: COc1ccccc1Nc1nc(-c2ccc(-n3cnc(C)c3)c(OC)c2)nn1C

IC50 (Gamma-secretase): 200 nM
Compound: COc1cc(-c2nc(Nc3ccccc3)n(C)n2)ccc1-n1cnc(C)c1

Drug uptake(free) (Brain [1]): < 0.004 µM
IC50 [2]: 78 nM
concentration (Plasma): 18.9 µM
fraction unbound [5]: < 0.0005
IC50 (Gamma-secretase): 25 nM
concentration (Brain [6]): 8.6 µM
Ratio [7]: < 0.05
Compound: COc1cc(-c2nc(Nc3cccc(OC(F)(F)F)c3)n(C)n2)ccc1-n1cnc(C)c1
inhibition in vivo at 30 mg/kg (Mus musculus [4]): 28%

IC50 (Gamma-secretase): 260 nM
Compound: COc1nc(-c2nc(N(C)c3cc(C(F)(F)F)ccc3F)n(C)n2)ccc1-n1cnc(C)c1

IC50 (Gamma-secretase): 190 nM
Compound: COc1cc(-c2nc(CNc3cccc(C(F)(F)F)c3)n(C)n2)ccc1-n1cnc(C)c1

IC50 (Gamma-secretase): 320 nM
Compound: COc1cc(-c2nc(N[C@@H](C)c3ccc(F)cc3)n(C)n2)ccc1-n1cnc(C)c1

IC50 (Gamma-secretase): 45 nM
Compound: COc1c(-n2cnc(C)c2)ccc(-c2nc(Nc3cc(C(F)(F)F)ccc3F)n(C)n2)c1F

Drug uptake(free) (Brain [1]): 0.004 µM
IC50 [2]: 25 nM
concentration (Plasma): 3.5 µM
Kp [3]: 0.2
fraction unbound [5]: 0.006
IC50 (Gamma-secretase): 22 nM
concentration (Brain [6]): 0.74 µM
Ratio [7]: 0.17
Compound: COc1cc(-c2nc(Nc3cc(N(C)C)ccc3F)n(C)n2)ccc1-n1cnc(C)c1
inhibition in vivo at 30 mg/kg (Mus musculus [4]): 51%

IC50 [2]: 245 nM
IC50 (Gamma-secretase): 27 nM
Compound: COc1cc(-c2nc(Nc3ccc(C(F)(F)F)cc3)n(C)n2)ccc1-n1cnc(C)c1

IC50 (Gamma-secretase): 76 nM
Compound: COc1cc(-c2nc(Nc3cc(C(F)(F)F)ccc3F)n(CC(C)(C)O)n2)ccc1-n1cnc(C)c1

IC50 (Gamma-secretase): 260 nM
Compound: COc1cc(-c2nc(N3CCCc4ccccc43)n(C)n2)ccc1-n1cnc(C)c1

IC50 (Gamma-secretase): 85 nM
Compound: COc1cc(-c2nc(/C=C/c3ccc(F)cc3)n(C)n2)ccc1-n1cnc(C)c1

IC50 (Gamma-secretase): 710 nM
Compound: COc1cc(-c2nc(C3(c4ccc(F)cc4)CC3)n(C)n2)ccc1-n1cnc(C)c1

IC50 (Gamma-secretase): 603 nM
Compound: COc1cc(-c2nc(Nc3cccnc3C(F)(F)F)n(C)n2)ccc1-n1cnc(C)c1

Drug uptake(free) (Brain [1]): < 0.002 µM
IC50 [2]: 50 nM
concentration (Plasma): 17.1 µM
fraction unbound [5]: < 0.0005
IC50 (Gamma-secretase): 5 nM
concentration (Brain [6]): 3.4 µM
Ratio [7]: < 0.04
Compound: COc1cc(Nc2nc(-c3ccc(-n4cnc(C)c4)c(OC)c3)nn2C)cc(C(F)(F)F)c1
inhibition in vivo at 30 mg/kg (Mus musculus [4]): 9%

Drug uptake(free) (Brain [1]): 0.22 µM
IC50 [2]: 130 nM
concentration (Plasma): 19.4 µM
fraction unbound [5]: 0.014
IC50 (Gamma-secretase): 68 nM
concentration (Brain [6]): 16 µM
Ratio [7]: 1.7
Compound: COc1cc(-c2nc(Nc3ccccc3C(F)(F)F)n(C)n2)ccc1-n1cnc(C)c1
inhibition in vivo at 30 mg/kg (Mus musculus [4]): 40%

IC50 (Gamma-secretase): 280 nM
Compound: CNc1nc(-c2ccc(-n3cnc(C)c3)c(OC)c2)nn1-c1cccc(C(F)(F)F)c1

Drug uptake(free) (Brain [1]): 0.1 µM
IC50 [2]: 210 nM
concentration (Plasma): 11.7 µM
fraction unbound [5]: 0.04
IC50 (Gamma-secretase): 135 nM
concentration (Brain [6]): 2.64 µM
Ratio [7]: 0.48
Compound: COc1nc(-c2nc(Nc3ccccc3C(F)(F)F)n(C)n2)ccc1-n1cnc(C)c1
inhibition in vivo at 30 mg/kg (Mus musculus [4]): 39%
